Converted amounts (≈) assume the structure as drawn. “And” between values parts separate entries of the source, which are not always exact repeats. Identical values can stand only once.
Assays:
[1] = Selectivity index, ratio of CC50 for human BEAS2B cells to EC50 for inhibition of recombinant mkate-tagged-Respiratory syncytial virus-A2-L19F RNA-dependent RNA polymerase complex D489E mutant in human BEAS2B cells infected with Respiratory syncytial virus-A2-L19F; type: toxicity, cell-based; conditions: read-out: Ratio CC50/EC50
Summary of the method: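 SI is CC50/EC50 in BEAS-2B cells. EC50 came from reporter RSV dose-response, 3-fold dilutions, top 10 µM. […] Both values from four-parameter variable-slope regression.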

[2] = Inhibition of recombinant Respiratory syncytial virus-A2-L19F RNA-dependent RNA polymerase complex D489E mutant transfected with firefly luciferase gene at SMASh domain in human BEAS2B cells infected with Respiratory syncytial virus-A2-L19F assessed as reduction in viral replication measured after […] by bioluminescence assay; type: cell-based
Summary of the method: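 BEAS-2B cells (1.5×10^4/well) received 3-fold serial compound dilutions prepared in three repeats (top concentration 10 µM) and were infected with firefly-luciferase/SMASh reporter RSV-A2-L19F D489E (MOI 0.1). Luminescence was converted to % inhibition against four-replicate positive and negative controls per plate. EC50 came from four-parameter variable-slope regression.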

Liver [3] = experiment: Half life in human liver microsomes at 1 uM by LC-MS analysis; type: ADME, microsome
Summary of the method: (§1)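 Test article at 1 µM final was incubated in triplicate at 37°C with shaking (150 rpm) with mouse or human liver S9 or microsomes (0.5 mg total protein), with Phase I oxidation and Phase II glucuronidation cofactors. Cofactor-free and microsome-free controls were run, sampled only at 0 and 120 min. Other sampling was at 0, 15, 30, 60 and 120 min into organic internal standard solution.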

BEAS-2B = experiment: Cytotoxicity against human BEAS2B cells after 48 hrs by PrestoBlue staining based fluorescence assay; type: cell-based
Summary of the method: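 Uninfected BEAS-2B cells were exposed to compound for 48 h at 37°C. PrestoBlue was added and incubated 90 min at 37°C, then fluorescence was read (ex 560 nm, em 590 nm). Cytotoxic was defined as metabolic activity <70% of vehicle control. Highest concentration assessed for cytotoxicity was 90 µM, and CC50 came from four-parameter variable slope regression.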

Liver [4] = experiment: Half life in mouse liver microsomes at 1 uM by LC-MS analysis; type: ADME, microsome; summary of the method: as §1
Liver [5] = experiment: Half life in human liver S9 fraction at 1 uM by LC-MS analysis; type: ADME, tissue-based; conditions: s9, 1 µM; summary of the method: as §1
[6] = Aqueous solubility of the compound in citrate buffer at pH 5 after 90 mins by laser nephelometric method; type: physicochemical
Summary of the method: (§2)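 Stocks of 30 mg/mL in DMSO were serially diluted in DMSO, then into buffer to final 300 down to 1.5 µg/mL at 1% final DMSO. Diluent was PBS for pH 7.4 and citrate buffer for pH 3 and 5. Plates stood 90 min at ambient temperature. Forward-scatter laser nephelometry gave the concentration at which precipitation began.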

Plasma [7] = experiment: Half life in human plasma at 1 uM by LC-MS analysis; type: ADME, cell-free
Liver [8] = experiment: Half life in mouse liver S9 fraction at 1 uM by LC-MS analysis; type: ADME, tissue-based; conditions: s9, 1 µM; summary of the method: as §1
[9] = Aqueous solubility of the compound in phosphate buffered saline at pH 7.4 after 90 mins by laser nephelometric method; type: physicochemical; summary of the method: as §2
[10] = Aqueous solubility of the compound in citrate buffer at pH 3 after 90 mins by laser nephelometric method; type: physicochemical; summary of the method: as §2
Plasma [11] = experiment: Half life in mouse plasma at 1 uM by LC-MS analysis; type: ADME, cell-free
[12] = test system: Vesicular stomatitis virus; experiment: Antiviral activity against Vesicular stomatitis virus assessed as reduction in viral replication measured after […] by bioluminescence assay; type: functional
Liver [13] = experiment: Drug metabolism in mouse liver microsomes assessed as 5-(3-Methylfuran-2-carbonyl)-5,6,7,8-tetrahydro-4H-pyrazolo-[1,5-a][1,4]diazepine-2-carboxylic Acid formation at 1 uM by LC-MS analysis; type: ADME, microsome
Liver [14] = experiment: Half life in mouse liver microsomes at 1 uM in absence of NADPH by LC-MS analysis; type: ADME, microsome; summary of the method: as §1
[15] = test system: Respiratory syncytial virus; experiment: Inhibition of recombinant mkate-tagged-Respiratory syncytial virus-A2-L19F RNA-dependent RNA polymerase complex D489E mutant in human BEAS2B cells infected with Respiratory syncytial virus-A2-L19F assessed as reduction in RSV-N mRNA level measured after 20 hrs by RT-qPCR analysis; type: cell-based
Summary of the method: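 Cells infected with mKate recRSV-A2-L19F (MOI 3 particles/cell) and exposed to compound at 0.1–10 µM, or DMSO, at 37°C for 20 h. RT-qPCR of RSV N mRNA, with melt-curve check. ΔΔCT calculated against GAPDH and normalised to DMSO controls. Three independent experiments, each in duplicate; mean ± SD.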

[16] = test system: Respiratory syncytial virus; experiment: Inhibition of Respiratory syncytial virus-A2-L19F RNA-dependent RNA polymerase complex D489E mutant in human BEAS2B cells infected with Respiratory syncytial virus-A2-L19F by firefly luciferase reporter-based RSV minigenome assay; type: cell-based
[17] = Antiviral activity against influenza A virus (A/WSN/1933(H1N1)) infected in MDCK cells assessed as reduction in viral replication measured after […] by bioluminescence assay; type: functional, cell-based
Liver [18] = experiment: Half life in mouse liver microsomes at 1 uM in presence of NADPH by LC-MS analysis; type: ADME, microsome; summary of the method: as §1
[19] = Inhibition of recombinant mkate-tagged-Respiratory syncytial virus-A2-L19F RNA-dependent RNA polymerase D489E mutant in human BEAS2B cells infected with Respiratory syncytial virus-A2-L19F assessed as reduction in progeny release measured after 48 hrs postinfection by fluorescence assay based progeny virus yield-based dose-response assay; type: cell-based; conditions: BEAS-2B
Summary of the method: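 Cells in 12-well format infected with mKate-expressing recRSV-A2-L19F (MOI 0.05 particles/cell) in the presence of serial compound dilutions at 37°C. Cell-associated progeny harvested 48 h post-infection and released by one freeze/thaw cycle. Titres determined by TCID50 titration. Two repeats; EC50 derived by regression.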

[20] = human respiratory syncytial virus, A2-L19F, BEAS-2B, 40 min

Row | SMILES | selectivity ratio [1] | EC50 [2, 20] | t1/2 (Liver [3]) | CC50 (BEAS-2B) | solubility kinetic at 1.5 h [6] | t1/2 (Liver [8]) | solubility kinetic at 1.5 h [9] | solubility kinetic at 1.5 h [10] | also measured
1 | Cc1ccoc1C(=O)N1CCCn2nc(C(=O)Nc3ccc(F)cc3Cl)cc2C1 | 500 | 60 nM | 3.6 h | 30000 nM |  |  |  |  | t1/2 (Liver [4]): 4 min
2 | Cc1ccoc1C(=O)N1CCCn2nc(C(=O)Nc3ccccc3F)cc2C1 | 22 | 50 nM | 5.3 h | 1100 nM | 51 µg/mL (≈ 133 µM) | 0.183 h | 30 µg/mL (≈ 78.5 µM) | 75 µg/mL (≈ 196 µM) | t1/2 (Liver [5]): 7 h; t1/2 (Plasma [7]): > 24 h; t1/2 (Plasma [11]): 2.4 h
3 | Cc1ccoc1C(=O)N1CCCn2nc(C(=O)Nc3ccccc3)cc2C1 | 40 |  | 4.7 h | 8300 nM | 75 µg/mL (≈ 206 µM) | 0.25 h | 63 µg/mL (≈ 173 µM) | 74 µg/mL (≈ 203 µM) | EC50 [12]: > 20000 nM; Drug metabolism (Liver [13]): Metabolite_Detected; t1/2 (Liver [14]): 0.25 h; EC50 [2]: 200 to 210 nM and 840 nM; inhibition [15]: Dose-dependent effect; inhibition [16]: Dose-dependent effect; EC50 [17]: > 20000 nM; t1/2 (Liver [18]): 0.25 h; EC50 [19]: 540 nM

Source: ChEMBL document CHEMBL4007453, “Identification of Non-Nucleoside Inhibitors of the Respiratory Syncytial Virus Polymerase Complex” (J Med Chem, 2017)
